{
  "source": "paper PMC7064889",
  "about": "(Chembiochem, 2019)",
  "assay_type_in_all_cases": "cell-based, human",
  "key": {"M21L cells": {"tested_on": "M21L cells", "assay": "flow cytometry uptake, M21L cells", "procedure,_shortened": "(§1)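 Cells (2×10^6) were incubated with fluorescently labelled cyclic RGD test peptide (30 μM) for 0, 10 or 30 min. They were washed with buffer and analysed by flow cytometry. The negative control received no peptide.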"}, "M21 cells [1]": {"tested_on": "M21 cells", "assay": "live cell imaging", "procedure,_shortened": "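Cells were grown overnight on glass-slip chambers and counterstained with LysoTracker Red DND-99. They were then incubated 10 min with fluorescent test peptide: 5 μM for the non-PEGylated peptide, 10 μM for the 5 kDa PEGylated peptide. Washing was careful but thorough. Confocal live-cell microscopy followed, with z-stacking and gain set in the peptide channel.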"}, "M21 cells [2]": {"tested_on": "M21 cells", "assay": "flow cytometry uptake, M21 cells", "procedure,_shortened": "as §1"}, "[3]": {"conditions": "peptide 30 μM, 0, 10, 30 min, 37 °C, medium without FCS"}},
  "data": [
    {"substance": "c(RGDw(pyren‐1‐yl)K(PEG5000)) [peptide 2]", "values": [
      {"measurement": "0 min sample versus negative control (no peptide), M21L", "setting": "M21L cells; peptide 30 μM, 0 min", "result": "largely overlaps with the 0 min samples"},
      {"measurement": "flow cytometry fluorescence, M21L", "setting": "M21L cells; [3]", "result": "not for αv deficient M21L cells"},
      {"measurement": "uptake in M21L cells (flow cytometry and live cell imaging)", "setting": "M21L cells; αv-deficient M21L cells", "result": "no uptake in αv‐deficient M21L cells"},
      {"measurement": "colocalization with lysosomes, M21", "setting": "M21 cells [1]; LysoTracker Red DND-99, 10 min, 37 °C, peptide 1 5 μM, peptide 2 10 μM", "result": "colocalizes largely with lysosomes"},
      {"measurement": "localization by z-stacking, M21", "setting": "M21 cells [1]; Z-stack, peptide 10 μM, 10 min", "result": "presence of peptide inside the cells"},
      {"measurement": "mode of uptake (conclusion from flow cytometry and live cell imaging)", "setting": "M21 cells [2]; M21 versus M21L cells, flow cytometry 30 μM plus imaging", "result": "integrin‐mediated endocytosis"},
      {"measurement": "0 min sample versus negative control (no peptide), M21", "setting": "M21 cells [2]; peptide 30 μM, 0 min", "result": "largely overlaps with the 0 min samples"},
      {"measurement": "uptake selectivity M21 versus M21L, flow cytometry", "setting": "M21 cells [2]; peptide 30 μM, 0, 10, 30 min", "result": "uptake of peptide 2 only by M21 cells"},
      {"measurement": "flow cytometry fluorescence, M21", "setting": "M21 cells [2]; [3]", "result": "significant fluorescence"}
    ]}
  ]
}
